Activity calls are given as the source filed them. The rule behind the calls is not given here.
What was measured:
[1] = biological target: [Pyruvate dehydrogenase (acetyl-transferring)] kinase isozyme 4, mitochondrial (Homo sapiens, UniProt Q16654); assay: Inhibition of PDK4 in HEK293T cells assessed as reduction in PDHE1alpha phosphorylation at Ser-293 residue by measuring phosphorylated PDHE1alpha level at 10 uM after 24 hrs by Western blot analysis; format: cell-based
In short: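 HEK293T cells grown in high-glucose DMEM with 10% FBS at 37 °C, 5% CO2. Medium renewed after 24 h, then cells exposed to compound for 24 h and lysed. 20 μg protein per lane Western blotted with antibodies to phospho-PDHE1α Ser232, Ser293 and Ser300 and to total PDHE1α. Band intensity quantified relative to control; triplicate.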

Cytochrome P450 2D6 = Cytochrome P450 2D6 (Homo sapiens, UniProt P10635); assay: Inhibition of CYP2D6 in human liver microsomes assessed as reduction in dextromethorphan O-demethylation by tandem mass spectrometry analysis; format: ADME
Chain of Cytochrome P450 2D6 (P10635 whole entry): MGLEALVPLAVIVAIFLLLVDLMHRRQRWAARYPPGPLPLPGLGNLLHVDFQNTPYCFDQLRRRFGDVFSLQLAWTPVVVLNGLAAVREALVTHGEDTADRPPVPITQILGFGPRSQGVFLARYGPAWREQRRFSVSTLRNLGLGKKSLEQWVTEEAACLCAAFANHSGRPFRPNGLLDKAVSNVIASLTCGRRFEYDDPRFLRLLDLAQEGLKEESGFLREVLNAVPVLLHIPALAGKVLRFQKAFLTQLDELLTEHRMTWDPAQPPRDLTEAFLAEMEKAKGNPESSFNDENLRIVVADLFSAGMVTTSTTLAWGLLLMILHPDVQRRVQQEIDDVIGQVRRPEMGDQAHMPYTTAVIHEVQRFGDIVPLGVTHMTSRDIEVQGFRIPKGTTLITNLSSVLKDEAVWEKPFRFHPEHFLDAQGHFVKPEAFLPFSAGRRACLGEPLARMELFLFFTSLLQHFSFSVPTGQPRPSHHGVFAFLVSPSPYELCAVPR
In short: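 Pooled human liver microsomes incubated with compound at 0–50 μM final; CYP probe activities (phenacetin O-deethylation for 1A2, tolbutamide 4-hydroxylation for 2C9, omeprazole hydroxylation for 2C19, dextromethorphan O-demethylation for 2D6) run as a cocktail incubation and quantified by tandem MS; duplicates; IC50 derived.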

[2] = biological target: UDP-glucuronosyltransferase 1A9 (Homo sapiens, UniProt O60656); assay: Inhibition of UGT1A9 in human liver microsomes assessed as reduction in mycophenolic acid glucuronidation by tandem mass spectrometry analysis; format: ADME
Chain of UDP-glucuronosyltransferase 1A9 (O60656 whole entry): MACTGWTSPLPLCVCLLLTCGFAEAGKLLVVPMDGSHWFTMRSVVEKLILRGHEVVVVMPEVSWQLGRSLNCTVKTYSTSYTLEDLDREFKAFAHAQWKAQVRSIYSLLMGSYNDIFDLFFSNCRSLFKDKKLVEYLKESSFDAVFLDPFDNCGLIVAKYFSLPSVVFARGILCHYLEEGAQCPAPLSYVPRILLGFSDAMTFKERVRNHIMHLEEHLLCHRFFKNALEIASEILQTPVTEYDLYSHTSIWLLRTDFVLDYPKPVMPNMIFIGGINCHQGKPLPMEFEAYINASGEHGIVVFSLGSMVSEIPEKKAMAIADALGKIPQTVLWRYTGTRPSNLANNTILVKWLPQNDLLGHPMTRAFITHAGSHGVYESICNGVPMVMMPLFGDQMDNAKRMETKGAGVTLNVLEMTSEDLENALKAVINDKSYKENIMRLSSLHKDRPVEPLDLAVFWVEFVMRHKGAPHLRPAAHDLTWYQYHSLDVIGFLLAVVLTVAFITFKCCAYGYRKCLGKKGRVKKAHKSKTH
In short: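 Pooled human liver microsomes; test compound at final 0–50 μM in a cocktail incubation with probe substrates: midazolam 1′-hydroxylation (CYP3A), SN-38 glucuronidation (UGT1A1), trifluoperazine N-glucuronidation (UGT1A4), mycophenolic acid glucuronidation (UGT1A9), naloxone 3-glucuronidation (UGT2B7). Metabolites measured by tandem MS; IC50 determined; duplicate.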

L929 = assay: Cytotoxicity against mouse L929 cells; format: cell-based
[3] = Tmax in rat at 10 mg/kg, po; format: ADME, organism-based; settings: in vivo
[4] = biological target: RAC-alpha serine/threonine-protein kinase (Mus musculus) (UniProt P31750); assay: Increase in AKT phosphorylation at Ser-473 residue in mouse AML-12 cells at 10 uM after 24 hrs by Western blot analysis; format: cell-based
Chain of RAC-alpha serine/threonine-protein kinase (Mus musculus) (P31750 whole entry): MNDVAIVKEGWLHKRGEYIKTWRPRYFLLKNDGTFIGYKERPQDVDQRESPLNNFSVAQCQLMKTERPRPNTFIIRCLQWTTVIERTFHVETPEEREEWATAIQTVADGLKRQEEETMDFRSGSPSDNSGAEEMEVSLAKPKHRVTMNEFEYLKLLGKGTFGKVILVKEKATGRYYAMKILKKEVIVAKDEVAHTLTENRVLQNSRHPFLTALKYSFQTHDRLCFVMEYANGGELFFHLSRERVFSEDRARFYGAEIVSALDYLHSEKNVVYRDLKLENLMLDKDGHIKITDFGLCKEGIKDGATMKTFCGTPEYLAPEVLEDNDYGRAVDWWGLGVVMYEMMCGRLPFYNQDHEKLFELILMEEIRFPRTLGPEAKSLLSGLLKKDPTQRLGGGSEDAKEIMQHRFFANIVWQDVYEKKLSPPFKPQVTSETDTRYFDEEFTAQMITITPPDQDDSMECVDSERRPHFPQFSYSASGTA
In short: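 AML12 hepatocytes challenged with palmitate, then exposed to 10 μM compound or vehicle (5 mM DCA as reference) for 24 h; p-Akt read by Western blot of cell lysates.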

Mast cell = assay: Inhibition of degranulation in IgE-labeled bone marrow-derived mast cells (unknown origin) assessed as reduction in beta-hexosaminidase release preincubated for 1 hr followed by HSA stimulation and measured after 15 mins; format: functional, cell-based
[5] = biological target: Cellular tumor antigen p53 (Homo sapiens) (UniProt P04637); assay: Induction of p53 phosphorylation at Ser-15 residue in human RKO cells after 24 hrs by Western blot analysis; format: cell-based
Chain of Cellular tumor antigen p53 (Homo sapiens) (P04637 whole entry, looked up): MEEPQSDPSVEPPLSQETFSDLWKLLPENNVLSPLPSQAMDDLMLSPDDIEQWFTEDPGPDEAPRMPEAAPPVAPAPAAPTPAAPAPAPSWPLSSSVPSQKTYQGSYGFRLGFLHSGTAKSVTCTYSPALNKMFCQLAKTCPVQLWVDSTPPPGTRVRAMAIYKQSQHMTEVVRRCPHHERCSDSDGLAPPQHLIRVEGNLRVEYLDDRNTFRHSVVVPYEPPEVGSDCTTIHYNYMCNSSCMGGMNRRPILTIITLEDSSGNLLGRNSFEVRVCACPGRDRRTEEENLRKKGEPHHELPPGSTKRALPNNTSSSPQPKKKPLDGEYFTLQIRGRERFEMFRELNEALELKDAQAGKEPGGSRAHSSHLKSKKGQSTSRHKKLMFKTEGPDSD
In short: (§1)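 HCT116 and RKO cells given a range of compound doses for 24 h; lysates probed by Western blot for apoptosis-related proteins (p53, BAX, BCLxL).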

RKO [6] = assay: Induction of apoptosis in human RKO cells assessed as increase in cleaved-PARP expression at 10 to 50 uM after 24 hrs by Western blot analysis; format: functional, cell-based; in short: as §1
RKO [7] = assay: Induction of apoptosis in human RKO cells assessed as increase in cleaved caspase-3 expression at 10 to 50 uM after 24 hrs by Western blot analysis; format: functional, cell-based; in short: as §1
HCT-116 [8] = assay: Inhibition of colony formation in human HCT116 cells at 10 to 50 […] after 7 days by crystal violet staining based assay; format: functional, cell-based
In short: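 HCT116 and RKO cells seeded in 6-well plates and treated with compound for 7 days. Cells then fixed and stained with crystal violet to score colony formation.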

HCT-116 [9] = assay: Induction of apoptosis in human HCT116 cells assessed as live cells at 10 uM after 24 hrs by Annexin V/propidium iodide staining based flow cytometry (reference value: 84.4%); format: functional
HCT-116 [10] = assay: Induction of apoptosis in human HCT116 cells assessed as late apoptotic cells at 10 uM after 24 hrs by Annexin V/propidium iodide staining based flow cytometry (reference value: 8.36%); format: functional
HCT-116 [11] = assay: Induction of apoptosis in human HCT116 cells assessed as necrotic cells at 10 uM after 24 hrs by Annexin V/propidium iodide staining based flow cytometry (reference value: 2.92%); format: functional
HCT-116 [12] = assay: Induction of apoptosis in human HCT116 cells assessed as late apoptotic cells at 25 uM after 24 hrs by Annexin V/propidium iodide staining based flow cytometry (reference value: 8.36%); format: functional
HCT-116 [13] = assay: Induction of apoptosis in human HCT116 cells assessed as necrotic cells at 50 uM after 24 hrs by Annexin V/propidium iodide staining based flow cytometry (reference value: 2.92%); format: functional
HCT-116 [14] = assay: Cell cycle arrest in human HCT116 cells assessed as accumulation at G1/G0 phase at 25 uM after 24 hrs propidium iodide staining based flow cytometry (reference value: 42%); format: functional
In short: (§2)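 HCT116 and RKO cells were treated with compound alone or with oxaliplatin for 24 h before harvest. Cells were stained with propidium iodide, and DNA content was analysed by flow cytometry. Cell-cycle phase populations, including sub-G1, are given as percentages.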

HCT-116 [15] = assay: Cell cycle arrest in human HCT116 cells assessed as accumulation at S phase at 25 uM after 24 hrs propidium iodide staining based flow cytometry (reference value: 18%); format: functional; in short: as §2
HCT-116 [16] = assay: Cell cycle arrest in human HCT116 cells assessed as accumulation at S phase at 50 uM after 24 hrs propidium iodide staining based flow cytometry (reference value: 18%); format: functional; in short: as §2
HCT-116 [17] = assay: Cell cycle arrest in human HCT116 cells assessed as accumulation at G2/M phase at 25 uM after 24 hrs in presence of oxaliplatin propidium iodide staining based flow cytometry (reference value: 28.2%); format: functional; in short: as §2
RKO [18] = assay: Induction of apoptosis in human RKO cells assessed as late apoptotic cells at 10 uM after 24 hrs by Annexin V/propidium iodide staining based flow cytometry (reference value: 7.42%); format: functional
RKO [19] = assay: Induction of apoptosis in human RKO cells assessed as necrotic cells at 25 uM after 24 hrs by Annexin V/propidium iodide staining based flow cytometry (reference value: 0.56%); format: functional
RKO [20] = assay: Induction of apoptosis in human RKO cells assessed as early apoptotic cells at 50 uM after 24 hrs by Annexin V/propidium iodide staining based flow cytometry (reference value: 9.62%); format: functional
RKO [21] = assay: Induction of apoptosis in human RKO cells assessed as late apoptotic cells at 50 uM after 24 hrs by Annexin V/propidium iodide staining based flow cytometry (reference value: 7.42%); format: functional
RKO [22] = assay: Induction of apoptosis in human RKO cells assessed as necrotic cells at 25 uM after 24 hrs in presence of oxaliplatin by Annexin V/propidium iodide staining based flow cytometry (reference value: 0.22%); format: functional
RKO [23] = assay: Cell cycle arrest in human RKO cells assessed as accumulation at G1/G0 phase at 10 uM after 24 hrs propidium iodide staining based flow cytometry (reference value: 39.9%); format: functional; in short: as §2
RKO [24] = assay: Cell cycle arrest in human RKO cells assessed as accumulation at sub-G1 phase at 50 uM after 24 hrs propidium iodide staining based flow cytometry (reference value: 17.6%); format: functional
RKO [25] = assay: Cell cycle arrest in human RKO cells assessed as accumulation at sub-G1 phase at 25 uM after 24 hrs in presence of oxaliplatin propidium iodide staining based flow cytometry (reference value: 12%); format: functional; in short: as §2

Chain of [Pyruvate dehydrogenase (acetyl-transferring)] kinase isozyme 4, mitochondrial (Q16654 whole entry, looked up): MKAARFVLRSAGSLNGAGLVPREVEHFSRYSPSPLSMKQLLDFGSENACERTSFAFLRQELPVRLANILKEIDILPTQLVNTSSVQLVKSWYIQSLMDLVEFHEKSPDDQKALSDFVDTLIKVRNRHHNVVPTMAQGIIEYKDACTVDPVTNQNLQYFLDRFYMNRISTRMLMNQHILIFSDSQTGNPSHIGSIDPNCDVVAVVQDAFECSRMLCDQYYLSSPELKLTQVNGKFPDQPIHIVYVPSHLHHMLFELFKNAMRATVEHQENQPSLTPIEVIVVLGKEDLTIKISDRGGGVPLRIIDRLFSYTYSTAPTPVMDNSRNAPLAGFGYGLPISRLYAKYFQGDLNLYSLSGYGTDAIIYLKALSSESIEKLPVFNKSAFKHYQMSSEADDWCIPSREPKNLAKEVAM

Cl.O=C1c2ccccc2C(=O)c2c1cccc2-c1cnn(C2CCNCC2)c1
fold change (FC) [1]: 0.18 | IC50 (Cytochrome P450 2D6): > 50 µM | IC50 [2]: > 50 µM | IC50 (L929): 35.8 µM | Tmax [3]: 6 h | Activity [4]: Active | inhibition (Mast cell): Dose-dependent effect | Activity [5]: Dose-dependent effect | Activity (RKO [6]): Active | Activity (RKO [7]): Active | inhibition (HCT-116 [8]): Active | Activity (HCT-116 [9]): 77.9% | Activity (HCT-116 [10]): 7.1% | Activity (HCT-116 [11]): 12.1% | Activity (HCT-116 [12]): 23.9% | Activity (HCT-116 [13]): 20.2% | Activity (HCT-116 [14]): 19% | Activity (HCT-116 [15]): 11.4% | Activity (HCT-116 [16]): 5.3% | Activity (HCT-116 [17]): 33.5% | Activity (RKO [18]): 11.2% | Activity (RKO [19]): 4.61% | Activity (RKO [20]): 41.4% | Activity (RKO [21]): 49% | Activity (RKO [22]): 5.07% | Activity (RKO [23]): 46.7% | Activity (RKO [24]): 91.1% | Activity (RKO [25]): 67.4%
